The values that follow come from ChEMBL document CHEMBL4325904 (Eur J Med Chem, 2019).

Active and inactive are the calls of the source. The rule behind the calls is not given here.

For one assay, the target named is T1, Histone deacetylase 8 (Homo sapiens, UniProt Q9BY41).
T1 sequence (Q9BY41 whole entry): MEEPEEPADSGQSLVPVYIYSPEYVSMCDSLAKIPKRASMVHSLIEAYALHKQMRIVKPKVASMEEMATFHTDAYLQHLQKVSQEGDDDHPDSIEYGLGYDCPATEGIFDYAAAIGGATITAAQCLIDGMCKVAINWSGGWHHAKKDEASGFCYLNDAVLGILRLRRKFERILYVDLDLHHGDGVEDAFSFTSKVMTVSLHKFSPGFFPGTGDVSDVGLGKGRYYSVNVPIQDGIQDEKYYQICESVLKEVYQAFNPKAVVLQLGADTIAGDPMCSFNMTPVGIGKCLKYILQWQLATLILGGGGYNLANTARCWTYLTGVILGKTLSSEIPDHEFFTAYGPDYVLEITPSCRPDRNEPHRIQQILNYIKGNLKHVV
Description: Inhibition of recombinant C-terminal His-tagged human HDAC8 (1 to 377 residues) expressed in Baculovirus infected insect cells using RHK-K(Ac)-AMC as substrate by fluorimetric assay.

The subject of another assay is A549. Description: Induction of morphological changes in human A549 cells assessed as increase in protrusions of the membrane at 10 uM after 20 mins by naphthalimide/Lysotracker Deep Red dye-based inverted light fluorescence confocal microscopic analysis. Format: functional, cell-based. The method, boiled down:
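A549 cells exposed to compound at 10 µM for 20 minutes, then imaged by confocal microscopy (λex 405 nm, λem 460–560 nm); membrane protrusions (blebbing) recorded.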

For a further assay, the system named is Kasumi 1. Kind of assay: Potency index, ratio of scriptaid IC50 to test compound IC50 for human Kasumi-1 cells. Type of assay: functional.

What is called IC50 is the concentration that inhibits the measured activity by half. With `O=C(CCCCCN1C(=O)c2cccc3c(NCc4ccccc4)ccc(c23)C1=O)NO`, the IC50 at Histone deacetylase 8 worked out at 2460 nM. The outcome in the assay with A549 was Active.

In the case of `CCCNc1ccc2c3c(cccc13)C(=O)N(CCCCCC(=O)NO)C2=O`, the IC50 on Histone deacetylase 8 came to 1520 nM. Also, the “Ratio IC50” value in the assay on Kasumi 1 is listed as 5.
